Source: ChEMBL document CHEMBL1949555, “Piperazine-2,3-dicarboxylic acid derivatives as dual antagonists of NMDA and GluK1-containing kainate receptors” (J Med Chem, 2012)

Tests used:
[1] = target: Ionotropic glutamate receptor NMDA 1/2D (Rattus norvegicus, UniProt P35439+Q62645); test: Antagonist activity rat recombinant GluN1/GluN2D receptor expressed in Xenopus laevis oocytes assessed as inhibition of glutamate-induced response by two-electrode voltage-clamp electrophysiology assay; type: functional, cell-based, Oocyte; conditions: read-out: Ki(app)
[2] = target: Glutamate receptor ionotropic, kainate 1 (Homo sapiens, UniProt P39086); test: Antagonist activity at human recombinant GluK1 receptor expressed in human HEK293 cells assessed as inhibition of glutamate-stimulated calcium influx by fluorescence assay; type: functional, cell-based
How it was run: (§1)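 HEK293 lines stably expressing homomeric human GluK1(Q) or GluK2(Q), passaged no more than 20 times. Ca2+ influx is read as fluorescence, with concanavalin A present. Test compound is added in a first run, then L-glutamate plus antagonist in a second run (final glutamate 30 μM for GluK1, 10 μM for GluK2). IC50 values are converted to KB. Means ± s.e.m.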

[3] = species on record: Rattus norvegicus; test: Selectivity ratio of Ki(app) for rat recombinant GluN1/GluN2A receptor to Ki(app) for rat recombinant GluN1/GluN2D receptor
[4] = target: Glutamate NMDA receptor; Grin1/Grin2c (Rattus norvegicus, UniProt P35439+Q00961); test: Antagonist activity rat recombinant GluN1/GluN2C receptor expressed in Xenopus laevis oocytes assessed as inhibition of glutamate-induced response by two-electrode voltage-clamp electrophysiology assay; type: functional, cell-based, Oocyte; conditions: read-out: Ki(app)
How it was run: (§2)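 Two-electrode voltage clamp of oocytes expressing rat GluN1a with the given GluN2 subunit, held at −60 mV in buffer of 116 mM NaCl, 2 mM KCl, 0.3 mM BaCl2, 5 mM HEPES, pH 7.4. Response is the steady plateau to bath-applied 10 μM L-glutamate plus 10 μM glycine. IC50 converted to apparent Ki via Ki = IC50/(1 + [agonist]/EC50). Means ± s.e.m.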

[5] = species on record: Rattus norvegicus; test: Selectivity ratio of Ki(app) for rat recombinant GluN1/GluN2B receptor to Ki(app) for rat recombinant GluN1/GluN2D receptor
How it was run: (§3)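 Rat GluN1a is co-expressed with GluN2A, 2B, 2C or 2D in Xenopus oocytes and recorded by two-electrode voltage clamp at −60 mV. Buffer is 116 mM NaCl, 2 mM KCl, 0.3 mM BaCl2, 5 mM HEPES, pH 7.4. The plateau response to bath-applied 10 μM L-glutamate plus 10 μM glycine is measured. Apparent Ki is IC50/(1+[agonist]/EC50).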

[6] = target: Glutamate receptor ionotropic, kainate 2 (Homo sapiens, UniProt Q13002); test: Antagonist activity at human recombinant GluK2 receptor expressed in human HEK293 cells assessed as inhibition of glutamate-stimulated calcium influx by fluorescence assay; type: functional, cell-based; how it was run: as §1
[7] = species on record: Rattus norvegicus; test: Selectivity ratio of Ki(app) for rat recombinant GluN1/GluN2C receptor to Ki(app) for rat recombinant GluN1/GluN2D receptor; how it was run: as §3
[8] = target: Glutamate NMDA receptor; Grin1/Grin2a (Rattus norvegicus, UniProt P35439+Q00959); test: Antagonist activity at rat recombinant GluN1/GluN2A receptor expressed in Xenopus laevis oocytes assessed as inhibition of glutamate-induced response by two-electrode voltage-clamp electrophysiology assay; type: functional, cell-based, Oocyte; conditions: read-out: Ki(app)
[9] = target: Glutamate NMDA receptor; Grin1/Grin2b (Rattus norvegicus, UniProt P35439+Q00960); test: Antagonist activity rat recombinant GluN1/GluN2B receptor expressed in Xenopus laevis oocytes assessed as inhibition of glutamate-induced response by two-electrode voltage-clamp electrophysiology assay; type: functional, cell-based, Oocyte; conditions: read-out: Ki(app); how it was run: as §2
[10] = system: Kainate receptors (Rattus norvegicus); test: Displacement of [3H]-Kainate from native kainate receptors in rat brain homogenate; conditions: concentration not given here
[11] = Selectivity ratio of Kb for human recombinant GluK1 receptor to Ki(app) for rat recombinant GluN1/GluN2D receptor
[12] = Solubility of the compound in water at >100 uM; type: physicochemical; conditions: buffer
[13] = target: Glutamate NMDA receptor; Grin1/Grin2c (Rattus norvegicus) (UniProt P35439+Q00961); test: Antagonist activity rat recombinant GluN1/GluN2C receptor expressed in Xenopus laevis oocytes assessed as inhibition of glutamate-induced response at 100 uM by two-electrode voltage-clamp electrophysiology assay; type: functional, cell-based; conditions: Oocyte
How it was run: (§4)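 Rat GluN1a co-expressed with GluN2A, 2B, 2C or 2D in Xenopus oocytes. Two-electrode voltage clamp at −60 mV in buffer of 116 mM NaCl, 2 mM KCl, 0.3 mM BaCl2, 5 mM HEPES, pH 7.4. Response is the steady plateau evoked by bath-applied 10 μM L-glutamate plus 10 μM glycine. Read-out is percent antagonism by 100 μM test compound.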

[14] = target: Glutamate NMDA receptor; Grin1/Grin2b (Rattus norvegicus) (UniProt P35439+Q00960); test: Antagonist activity rat recombinant GluN1/GluN2B receptor expressed in Xenopus laevis oocytes assessed as inhibition of glutamate-induced response at 100 uM by two-electrode voltage-clamp electrophysiology assay; type: functional, cell-based; conditions: Oocyte; how it was run: as §4
[15] = target: Glutamate NMDA receptor; Grin1/Grin2a (Rattus norvegicus) (UniProt P35439+Q00959); test: Antagonist activity at rat recombinant GluN1/GluN2A receptor expressed in Xenopus laevis oocytes assessed as inhibition of glutamate-induced response at 100 uM by two-electrode voltage-clamp electrophysiology assay; type: functional, cell-based; conditions: Oocyte; how it was run: as §4
[16] = target: Ionotropic glutamate receptor NMDA 1/2D (Rattus norvegicus) (UniProt P35439+Q62645); test: Antagonist activity rat recombinant GluN1/GluN2D receptor expressed in Xenopus laevis oocytes assessed as inhibition of glutamate-induced response at 100 uM by two-electrode voltage-clamp electrophysiology assay; type: functional, cell-based; conditions: Oocyte; how it was run: as §4

Chain of Glutamate receptor ionotropic, kainate 1 (P39086 whole entry): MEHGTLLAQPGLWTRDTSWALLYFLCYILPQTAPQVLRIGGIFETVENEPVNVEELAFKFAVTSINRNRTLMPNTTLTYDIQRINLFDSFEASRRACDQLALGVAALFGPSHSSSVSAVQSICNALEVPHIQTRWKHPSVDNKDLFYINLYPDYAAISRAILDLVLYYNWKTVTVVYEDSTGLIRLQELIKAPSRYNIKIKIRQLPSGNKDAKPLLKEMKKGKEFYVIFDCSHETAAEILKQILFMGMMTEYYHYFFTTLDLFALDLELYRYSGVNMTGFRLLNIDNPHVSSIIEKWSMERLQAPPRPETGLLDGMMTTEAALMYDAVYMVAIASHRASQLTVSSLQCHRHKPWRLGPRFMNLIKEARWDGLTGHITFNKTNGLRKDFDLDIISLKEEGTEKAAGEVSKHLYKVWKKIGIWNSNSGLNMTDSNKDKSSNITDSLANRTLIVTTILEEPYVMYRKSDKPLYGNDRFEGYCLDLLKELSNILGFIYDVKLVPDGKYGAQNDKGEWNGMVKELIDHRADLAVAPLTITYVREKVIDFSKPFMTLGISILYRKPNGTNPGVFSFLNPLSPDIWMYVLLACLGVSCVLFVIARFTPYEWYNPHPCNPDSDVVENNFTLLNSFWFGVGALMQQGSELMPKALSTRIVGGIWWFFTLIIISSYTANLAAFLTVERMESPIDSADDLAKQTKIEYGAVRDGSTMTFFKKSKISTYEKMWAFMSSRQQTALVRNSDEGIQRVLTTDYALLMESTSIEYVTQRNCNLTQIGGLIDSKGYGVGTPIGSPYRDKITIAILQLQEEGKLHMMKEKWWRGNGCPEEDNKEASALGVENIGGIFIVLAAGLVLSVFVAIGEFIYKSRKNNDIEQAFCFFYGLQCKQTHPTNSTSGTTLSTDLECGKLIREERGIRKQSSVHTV
Chain of Glutamate receptor ionotropic, kainate 2 (Q13002 whole entry): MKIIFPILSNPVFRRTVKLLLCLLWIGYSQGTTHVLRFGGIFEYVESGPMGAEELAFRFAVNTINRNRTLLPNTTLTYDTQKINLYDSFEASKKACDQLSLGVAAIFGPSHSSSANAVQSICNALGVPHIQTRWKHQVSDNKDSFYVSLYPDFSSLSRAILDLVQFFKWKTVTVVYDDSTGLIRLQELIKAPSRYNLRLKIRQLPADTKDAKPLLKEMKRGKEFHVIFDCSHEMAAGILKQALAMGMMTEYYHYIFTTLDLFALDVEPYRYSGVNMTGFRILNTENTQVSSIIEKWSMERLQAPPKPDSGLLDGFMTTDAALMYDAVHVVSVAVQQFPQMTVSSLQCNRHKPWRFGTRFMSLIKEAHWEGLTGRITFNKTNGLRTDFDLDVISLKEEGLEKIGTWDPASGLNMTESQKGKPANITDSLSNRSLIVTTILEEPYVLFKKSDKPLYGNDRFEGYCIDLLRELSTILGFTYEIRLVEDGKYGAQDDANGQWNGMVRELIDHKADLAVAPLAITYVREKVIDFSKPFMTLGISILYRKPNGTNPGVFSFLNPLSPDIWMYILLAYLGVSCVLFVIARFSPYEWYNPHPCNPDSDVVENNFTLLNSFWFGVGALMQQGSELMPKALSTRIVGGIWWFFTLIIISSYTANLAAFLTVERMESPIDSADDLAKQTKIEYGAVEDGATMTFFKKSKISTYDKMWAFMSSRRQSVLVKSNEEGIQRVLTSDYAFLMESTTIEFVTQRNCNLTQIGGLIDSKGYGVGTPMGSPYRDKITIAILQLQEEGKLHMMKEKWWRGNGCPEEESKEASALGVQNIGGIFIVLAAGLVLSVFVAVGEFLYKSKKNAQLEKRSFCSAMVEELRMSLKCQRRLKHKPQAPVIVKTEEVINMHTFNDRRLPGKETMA

SMILES | Ki [1] [µM] | Kb [2] [µM] | Ki [4] [µM] | Kb [6] [µM] | Ki [8] [µM] | Ki [9] [µM] | other results
O=C(O)[C@H]1NCCN(S(=O)(=O)c2ccc(-c3ccccc3)cc2)[C@H]1C(=O)O | 10.9 | > 100 |  |  |  |  | 
O=C(O)[C@H]1NCCN(C(=O)c2ccc3ccc4ccccc4c3c2)[C@H]1C(=O)O | 2.4 | 14.2 | 5.2 | > 100 | 22 | 17.2 | Ratio Ki(app) [3]: 10; Ratio Ki(app) [5]: 7; Ratio Ki(app) [7]: 2; inhibition [10]: 10%
O=C(O)[C@H]1NCCN(C(=O)c2ccc3c(c2)CCc2cc(Br)ccc2-3)[C@H]1C(=O)O | 1 | 11.5 |  |  |  |  | 
O=C(O)[C@H]1NCCN(C(=O)c2ccc3c(ccc4cc(Br)ccc43)c2)[C@H]1C(=O)O | 0.15 | 8 |  | > 100 |  |  | 
O=C(O)[C@H]1NCCN(Cc2ccc3c(ccc4ccccc43)c2)[C@H]1C(=O)O | 3.2 | 39 |  |  |  |  | 
O=C(O)[C@@H]1[C@H](C(=O)O)NCCN1C(=O)c1ccc2c(ccc3ccccc32)c1 | 0.09 | 3 | 0.07 | > 100 | 0.21 | 0.22 | Ratio [11]: 30
O=C(O)[C@H]1NCCN(C(=O)c2ccc3c(c2)CCc2ccccc2-3)[C@H]1C(=O)O | 0.57 | 14.1 |  | > 100 |  |  | 
O=C(O)[C@H]1NCCN(C(=O)c2ccc(-c3ccccc3)cc2)[C@H]1C(=O)O | 4.3 | 9.8 |  | > 100 |  |  | 
O=C(O)[C@H]1NCCN(C(=O)c2ccc3ccccc3c2)[C@H]1C(=O)O |  | 45.6 |  |  |  |  | 
O=C(O)C1NCCN(C(=O)c2ccc3c(ccc4ccccc43)c2)C1C(=O)O (racemic) [listing 1 of 2 here] | 0.13 |  | 0.1 |  | 0.55 | 0.31 | 
O=C(O)[C@@H]1NCCN(C(=O)c2ccc3c(ccc4ccccc43)c2)[C@H]1C(=O)O (racemic) | 6 | 59.2 |  |  |  |  | 
O=C(O)C1NCCN(C(=O)c2ccc3c(ccc4ccccc43)c2)C1C(=O)O (racemic) [listing 2 of 2 here] |  | 7.5 |  | > 100 |  |  | 
O=C(O)[C@H]1NCCN(C(=O)c2ccc3cc(F)ccc3c2)[C@H]1C(=O)O (relative stereo) | 5.1 | 52.9 | 3.6 |  | 7.4 | 12.3 | 
O=C(O)[C@H]1NCCN(C(=O)c2ccc3cc(Br)ccc3c2)[C@H]1C(=O)O (relative stereo) | 2.2 | 16.2 | 2.1 |  | 4.1 | 2.7 | 
O=C(O)[C@H]1NCCN(C(=O)c2ccc3cc(I)ccc3c2)[C@H]1C(=O)O (relative stereo) | 1.6 | 7.5 | 1.8 | > 100 | 3 | 1.3 | 
O=C(O)[C@H]1NCCN(C(=O)c2ccc3cc(-c4ccccc4)ccc3c2)[C@H]1C(=O)O (relative stereo) | 2.4 | 5.8 | 5.1 | > 100 | > 100 | > 100 | solubility [12]: Insoluble
O=C(O)[C@H]1NCCN(C(=O)CCc2ccc3ccccc3c2)[C@H]1C(=O)O (relative stereo) | 2.7 | 67.8 | 4.1 |  | 5.1 | 2.3 | 
O=C(O)c1ccc2cc(C(=O)N3CCN[C@H](C(=O)O)[C@@H]3C(=O)O)ccc2c1 (relative stereo) | > 100 | 59.7 | > 100 |  | > 100 | > 100 | inhibition [13]: < 5%; inhibition [14]: < 5%; inhibition [15]: < 5%; inhibition [16]: < 5%
O=C(O)c1ccc(-c2ccc(C(=O)N3CCN[C@H](C(=O)O)[C@@H]3C(=O)O)cc2)cc1 (relative stereo) |  | 51.5 | > 100 |  |  | > 100 | inhibition [13]: < 15%; inhibition [14]: < 15%; solubility [12]: Insoluble
O=C(O)[C@H]1NCCN(C(=O)c2ccc(C#Cc3ccccc3)cc2)[C@H]1C(=O)O (relative stereo) | 10.5 |  | 21.4 | > 100 | 138 | 24.1 | 
O=C(O)[C@H]1NCCN(C(=O)c2ccc(/N=N/c3ccccc3)cc2)[C@H]1C(=O)O (relative stereo) | 10.8 |  | 28 | > 100 | 99.3 | 12.9 | 
O=C(O)[C@H]1NCCN(C(=O)c2ccc(CCc3ccccc3)cc2)[C@H]1C(=O)O (relative stereo) | > 100 | 16.7 | > 100 |  | > 100 | > 100 | inhibition [13]: 29.1%; inhibition [14]: > 5%; inhibition [15]: 11.5%; inhibition [16]: 10.2%
O=C(O)[C@H]1NCCN(C(=O)c2ccc3cc(Cl)c4ccccc4c3c2)[C@H]1C(=O)O (relative stereo) | 1.7 | 21.8 | 3.2 |  | 7.2 | 15.2 | 
O=C(O)[C@H]1NCCN(C(=O)c2ccc3cc(Br)c4ccccc4c3c2)[C@H]1C(=O)O (relative stereo) | 1.2 | 12.8 | 2.8 | > 100 | 11.5 | 8 | Ratio Ki(app) [3]: 10; Ratio Ki(app) [5]: 7; Ratio Ki(app) [7]: 2; Ratio [11]: 9; inhibition [10]: 10%
O=C(O)[C@H]1NCCN(C(=O)c2ccc3cc4ccccc4cc3c2)[C@H]1C(=O)O (relative stereo) | 2.5 | 14.4 | 3.4 | > 100 | 10.5 | 5.2 | 
O=C(O)C1NCCN(C(=O)c2ccc3c(ccc4ccccc43)c2)C1C(=O)O (single isomer, unassigned; (+)) |  | 82 |  |  |  |  | 
